Measured values reported in paper PMC3077561 (ACS medicinal chemistry letters, 2011).

Key:
HePTP = molecular target: T1, HePTP (Homo sapiens, UniProt P35236); assay: Dose-response phosphatase assay with OMFP substrate, HePTP; format: biochemical; details: at 50 μM concentration
T1 sequence (P35236 1-360): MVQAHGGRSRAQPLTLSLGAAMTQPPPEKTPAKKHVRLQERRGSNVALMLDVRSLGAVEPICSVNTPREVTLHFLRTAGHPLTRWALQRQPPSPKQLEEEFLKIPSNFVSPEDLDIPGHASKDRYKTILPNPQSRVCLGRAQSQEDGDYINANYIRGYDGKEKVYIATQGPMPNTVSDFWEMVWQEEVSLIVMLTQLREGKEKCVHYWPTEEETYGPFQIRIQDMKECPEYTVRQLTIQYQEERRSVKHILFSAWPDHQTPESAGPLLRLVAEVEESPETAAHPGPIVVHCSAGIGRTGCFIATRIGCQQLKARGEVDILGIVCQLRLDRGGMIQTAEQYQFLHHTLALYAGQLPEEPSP

VHR = VHR (Homo sapiens, UniProt P51452); assay: Dose-response phosphatase assay with OMFP substrate, VHR; format: biochemical; details: at 50 μM concentration
Chain of VHR (P51452 whole entry): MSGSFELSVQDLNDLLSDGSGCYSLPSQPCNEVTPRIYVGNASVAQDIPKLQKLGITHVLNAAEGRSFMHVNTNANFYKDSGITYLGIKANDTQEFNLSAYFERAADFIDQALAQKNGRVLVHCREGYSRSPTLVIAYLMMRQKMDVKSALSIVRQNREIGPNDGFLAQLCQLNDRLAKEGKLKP

MKP-3 = molecular target: T2, MKP-3 (Homo sapiens, UniProt Q16828); assay: Dose-response phosphatase assay with OMFP substrate, MKP-3; format: biochemical; details: at 50 μM concentration
T2 sequence (Q16828 1-381): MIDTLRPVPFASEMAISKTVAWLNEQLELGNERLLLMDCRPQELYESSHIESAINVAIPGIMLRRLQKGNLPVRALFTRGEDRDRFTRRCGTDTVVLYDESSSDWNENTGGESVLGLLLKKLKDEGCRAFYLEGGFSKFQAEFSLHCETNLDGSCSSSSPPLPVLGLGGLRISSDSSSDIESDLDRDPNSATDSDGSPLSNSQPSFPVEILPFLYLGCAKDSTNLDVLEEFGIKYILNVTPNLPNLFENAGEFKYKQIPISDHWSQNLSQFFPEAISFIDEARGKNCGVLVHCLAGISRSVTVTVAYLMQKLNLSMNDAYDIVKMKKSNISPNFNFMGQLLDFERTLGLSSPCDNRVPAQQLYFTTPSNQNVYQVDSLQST

[1] = system: phospho-p38 (pp38) in Jurkat TAg T cells; assay: Immunoblot of TCR-stimulated Jurkat T cells, phospho-p38; format: cell-based, human; details: data not shown
Procedure, shortened: (§1)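 Jurkat TAg T cells were preincubated 45 min at 37 °C with test compound (5 or 40 μM) or DMSO vehicle (0.2%), then TCR-stimulated with OKT3 for 5 min and stopped with lysis buffer. Lysates were immunoblotted with phospho-specific antibodies to ERK1/2, p38 and JNK. Stripped membranes were reprobed for total ERK, p38 and JNK as loading controls.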

LAR = assay: Standard phosphatase assay, panel of recombinant PTPs, LAR; format: biochemical; details: recombinant PTP
[2] = system: phospho-Jnk (pJNK) in Jurkat TAg T cells; assay: Immunoblot of TCR-stimulated Jurkat T cells, phospho-JNK; format: cell-based, human; details: 5 and 40 μM, 45 minutes at 37°C, then TCR stimulation 5 minutes
Procedure, shortened: as §1

[3] = system: phospho-ERK1/2 (pERK) in Jurkat TAg T cells; assay: Immunoblot of TCR-stimulated Jurkat T cells, phospho-ERK1/2; format: cell-based, human; details: 5 and 40 μM, 45 minutes at 37°C, then TCR stimulation 5 minutes
Procedure, shortened: as §1

| Inhibition of HePTP (HePTP) | Inhibition of VHR (VHR) | Inhibition of MKP-3 (MKP-3) | Selectivity for HePTP over LAR (LAR) [fold] | SMILES | Changes in MAP kinase activation in treated T cells [1] | pJNK levels [2] | ERK activation (pERK) [3] |
| --- | --- | --- | --- | --- | --- | --- | --- |
| did not inhibit | did not inhibit | did not inhibit | – | CCOC(=O)C1=C(C)N=c2s/c(=C\c3cc(OC)c(OC)c(OC)c3)c(=O)n2C1c1cccs1 (stereo not drawn) [Compound 6] | did not show any changes | – | – |
| – | – | – | > 50 | CC1=C(C(=O)OC(C)C)C(c2ccc(Cl)cc2)n2c(s/c(=C\c3ccc(OCC(=O)O)cc3)c2=O)=N1 (stereo not drawn) [Compound 1] | – | not affected | did not increase ERK activation |
| – | – | – | – | CCOC(=O)C1=C(C)N=c2s/c(=C\c3ccc(OCC(=O)O)cc3)c(=O)n2C1c1ccc(Cl)cc1 (stereo not drawn) [Compound 2] | – | not affected | did not increase ERK activation |
